Experimental data published in ChEMBL document CHEMBL2021824, “Structural modifications modulate stability of glutathione-activated arylated diazeniumdiolate prodrugs” (Bioorg Med Chem, 2012).
Calls of active or inactive are those of the source. The rule behind the calls is not given here.

Tests used:
NCI-H1703 [1] = test: Antiproliferative activity against human NCI-H1703 cells after 48 hrs by MTT assay; assay type: functional, cell-based; settings: NCI-H1703, 48 h
[2] = Half life of the compound in GSH-containing buffer; assay type: physicochemical
In short: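 Loss of the diazeniumdiolate chromophore followed by UV-visible spectrophotometry at 37 °C. Absorbance was tracked at each compound's λmax. kobs came from a first-order exponential fit and half-life was derived from it. Mean (SE).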

[3] = Prodrug activation assessed as GSH-induced nitric oxide production per mol of the compound by chemiluminescence assay; assay type: physicochemical
In short: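 Phosphate buffer, pH 7.4, containing 4 mM GSH at 37 °C was sparged with inert gas until the detector response was steady. The prodrug was then injected and NO release followed over time. The release curve was integrated to give mol NO per mol compound, reported as mean (SE).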

NCI-H1703 [4] = test: Metabolic stability in human NCI-H1703 cells assessed as formation of arylated GSH at 5 uM after 5 mins by LC/MS analysis; assay type: ADME, cell-based; settings: nci-h1703, 5 min
In short: (§1)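 H1703 cells plated in flasks and incubated overnight at 37 °C, then treated with 5 μM compound for 5, 30 or 60 min. Cells lysed by scraping in 10 mM HCl with freeze-thaw cycles, then deproteinized with 5-sulfosalicylic acid and centrifuged. Supernatant analyzed by LC/MS with positive APCI on a C18 column using a water/acetonitrile/0.1% formic acid gradient. Extracted ion chromatograms tracked parent and arylated GSH.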

NCI-H1703 [5] = test: Metabolic stability in human NCI-H1703 cells assessed as formation of arylated GSH at 5 uM after 30 mins by LC/MS analysis; assay type: ADME, cell-based; settings: nci-h1703, 0.5 h; in short: as §1
NCI-H1703 [6] = test: Metabolic stability in human NCI-H1703 cells assessed as formation of arylated GSH at 5 uM after 60 mins by LC/MS analysis; assay type: ADME, cell-based; settings: nci-h1703, 1 h; in short: as §1
NCI-H1703 [7] = test: Antitumor activity against human NCI-H1703 cells xenografted in athymic NCr-nu/nu mouse at 20 umol/kg, ip 5 times a week for 4-weeks relative to control; assay type: functional, organism-based
In short: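 H1703 cells implanted in the flank of 7-week-old female athymic NCr-nu/nu mice. Dosing started once tumors reached 2 × 2 × 2 mm3 (typically four weeks). Compound was given as Pluronic P123 micelles at 20 μmol/kg ip, five times a week for four weeks. Vehicle controls received 2.25% Pluronic P123 in PBS. Tumors measured by caliper and body weights tracked. Welch-corrected t-test.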

H1703 [8] = test: Induction of SAPK/JNK phosphorylation in human H1703 cells at 1 uM after 4 hrs by Western blotting analysis; assay type: cell-based
In short: (§2)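 H1703 lung adenocarcinoma cells exposed to 1 μM compound for 4 h. Western blots probed for phospho-SAPK/JNK, phospho-c-jun, ATF3, PARP (full-length and 89-kDa cleaved fragment) and cleaved effector caspases 3 and 7.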

H1703 [9] = test: Induction of SAPK/JNK-mediated c-jun phosphorylation in human H1703 cells at 1 uM after 4 hrs by Western blotting analysis; assay type: cell-based; in short: as §2
[10] = Induction of SAPK/JNK-mediated ATF3 upregulation in human H1703 cells at 1 uM after 4 hrs by Western blotting analysis; assay type: cell-based; in short: as §2
NCI-H1703 [11] = test: Induction of apoptosis in human NCI-H1703 cells assessed as PARP cleavage at 1 uM after 4 hrs by Western blotting analysis; assay type: functional, cell-based; in short: as §2
NCI-H1703 [12] = test: Induction of apoptosis in human NCI-H1703 cells assessed as cleaved of caspase 3 level at 1 uM after 4 hrs by Western blotting analysis; assay type: functional, cell-based; in short: as §2
NCI-H1703 [13] = test: Induction of apoptosis in human NCI-H1703 cells assessed as cleaved of caspase 7 level at 1 uM after 4 hrs by Western blotting analysis; assay type: functional, cell-based; in short: as §2

| IC50 (NCI-H1703 [1]) | t1/2 [2] | NO yield [3] | SMILES | further results |
| --- | --- | --- | --- | --- |
| > 20000 nM | 918 min | – | CCOC(=O)N1CCN(/[N+]([O-])=N/Oc2ccc(C#N)cc2C#N)CC1 | – |
| 680 nM | 42.6 min | 1.96 mol/mol | CCOC(=O)N1CCCN(/[N+]([O-])=N/Oc2ccc(C#N)cc2[N+](=O)[O-])CC1 | – |
| 550 nM | 33.6 min | 2.04 mol/mol | CCOC(=O)N1CCN(/[N+]([O-])=N/Oc2ccc([N+](=O)[O-])cc2C#N)CC1 | Stability (NCI-H1703 [4]): Stable; Stability (NCI-H1703 [5]): Stable; Stability (NCI-H1703 [6]): Unstable; Activity (NCI-H1703 [7]): Active; Activity (H1703 [8]): Active; Activity (H1703 [9]): Active; Activity [10]: Active; Activity (NCI-H1703 [11]): Active; Activity (NCI-H1703 [12]): Active; Activity (NCI-H1703 [13]): Active |
| 730 nM | 22.1 min | 2.02 mol/mol | CCOC(=O)N1CCN(/[N+]([O-])=N/Oc2ccc(C#N)cc2[N+](=O)[O-])CC1 | – |
| 2620 nM | 66 min | 2.01 mol/mol | CCOC(=O)N1CCCN(/[N+]([O-])=N/Oc2ccc([N+](=O)[O-])cc2C#N)CC1 | – |

| SMILES | IC50 (NCI-H1703 [1]) | t1/2 [2] | NO yield [3] | further results |
| --- | --- | --- | --- | --- |
| CCOC(=O)N1CCCN(/[N+]([O-])=N/Oc2ccc([N+](=O)[O-])cc2[N+](=O)[O-])CC1 | – | – | 2 mol/mol | – |
| CCOC(=O)N1CCN(/[N+]([O-])=N/Oc2ccc([N+](=O)[O-])cc2[N+](=O)[O-])CC1 | 1080 nM | – | 1.96 mol/mol | – |
